Only some compounds are listed: those with a hit (about 2.3% of all), similar ones and a draw of the others.
OXTR potentiate: human OXTR potentiation | 0.061% of 320,000 active | CHO-OTR cells, Fluo-8 calcium fluorescence, potentiator mode; 0% = oxytocin EC15, 100% = EC100 | activation, % at 3 µM | P30559;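 active = activation above that plate's cutoff, the mean activation of tested compounds plus 3 SD, cut at about 6.6% in these data, passing the limit was not always enough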;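 also: 100% uses oxytocin at 75 nM as the full agonist control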
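Assay system: CHO-OTR cells, human receptor / Also added: oxytocin at about EC15, sub-maximal agonist stimulus / Dosing: single dose, 3.0 µM nominal final compound concentration / Incubation: 6 min pre-incubation, 100 s read / Technique: Fluo-8 calcium dye fluorescence / Read-out: % activation vs EC15 and EC100 oxytocin / Benchmarks: EC15 oxytocin low, 75 nM oxytocin high / Replicates: singlicate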
V1aR counter: counter-screen for oxytocin receptor agonists: human V1a receptor agonists; CHO-V1R cells, Fluo-8 calcium fluorescence, agonist mode; 0% DMSO, 100% 3 nM vasopressin; activation, % at 3 µM; 0.25% of 320,000 active; AID 2797;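 active = activation above the mean activation of all tested compounds plus 3 SD, per screening run, cut at about 20% in these data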;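 also: signal is peak over basal fluorescence ratio across a 100 second FLIPR read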
Target sequence (P37288 whole entry, looked up): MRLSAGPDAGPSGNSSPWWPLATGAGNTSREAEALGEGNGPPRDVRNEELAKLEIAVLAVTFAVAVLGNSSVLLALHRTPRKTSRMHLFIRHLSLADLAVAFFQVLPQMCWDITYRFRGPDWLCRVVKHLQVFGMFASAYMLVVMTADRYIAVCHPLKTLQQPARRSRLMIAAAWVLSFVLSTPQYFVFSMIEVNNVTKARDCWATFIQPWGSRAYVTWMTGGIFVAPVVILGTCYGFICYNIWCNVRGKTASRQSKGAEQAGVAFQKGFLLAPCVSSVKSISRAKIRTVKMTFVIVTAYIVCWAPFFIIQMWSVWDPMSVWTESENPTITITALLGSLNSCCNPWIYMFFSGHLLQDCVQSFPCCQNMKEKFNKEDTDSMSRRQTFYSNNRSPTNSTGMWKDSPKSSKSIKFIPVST
TAAR1 antag: antagonists of human TAAR1; CHO RD-HGA16 TAAR1, Fluo-8 calcium fluorescence, antagonist; inhibition, % at 3 µM; 1.5% of 360,000 active;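 active = inhibition above a per-plate cutoff, the mean inhibition of test compounds on that plate plus 3 SD, cut at about 49% in these data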;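 also: 0% = DMSO plus EC80 beta-PEA response and 100% = DMSO alone without agonist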
Target sequence (Q96RJ0 whole entry, looked up): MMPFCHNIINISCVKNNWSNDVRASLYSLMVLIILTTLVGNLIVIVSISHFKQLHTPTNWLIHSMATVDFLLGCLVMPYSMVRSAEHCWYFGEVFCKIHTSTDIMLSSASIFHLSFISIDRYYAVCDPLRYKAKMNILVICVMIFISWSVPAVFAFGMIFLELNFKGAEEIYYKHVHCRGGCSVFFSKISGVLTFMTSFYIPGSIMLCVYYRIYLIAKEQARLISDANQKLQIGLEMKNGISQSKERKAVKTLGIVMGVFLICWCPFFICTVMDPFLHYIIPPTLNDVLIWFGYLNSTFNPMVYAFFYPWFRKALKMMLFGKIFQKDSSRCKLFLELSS
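Material: CHO RD-HGA16 cells bearing hTAAR1; compound dosing: one-point dosing, 3 µM nominal final; schedule: dye loading 75 min at 37 °C, then 30 min room temperature; measured by: calcium fluorescence with Fluo-8; control set: vehicle and agonist controls; replication: n of 1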
TAAR1 agonist: human TAAR1 agonism; Q96RJ0; CHO RD-HGA16 TAAR1, Fluo-8 calcium fluorescence; vehicle wells 0%, saturating PEA agonist 100%; activation, % at 3 µM; 0.99% of 360,000 active; AID 624467;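 active = activation above the mean activation of all test compounds in the run plus 3 SD, cut at about 38% in these data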
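Repeats: no replicates (n 1) | Material: CHO-derived RD-HGA16 cells with stable Gα16 and human TAAR1 | Technique: Kinetic Fluo-8 calcium fluorescence | Schedule: 17-24 h seeding, 75 min 37 °C dye, 30 min RT | Evaluation: % activation from peak over basal fluorescence ratio, DMSO-to-PEA scaled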
OXTR ag: agonists of human oxytocin receptor | CHO-OTR cells, Fluo-8 calcium fluorescence; normalized: DMSO 0%, oxytocin 100% | activation, % at 3 µM | 0.32% of 320,000 active | P30559;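 active = activation above the mean of all tested compounds plus 3 SD, cutoff set per screening run, cut at about 20% in these data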;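 also: peak over basal fluorescence ratio from a 100 s FLIPR kinetic read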
TAAR1 ag confirm: human TAAR1 agonism, confirmed; CHO RD-HGA16 TAAR1, Fluo-8 calcium fluorescence; scaled: DMSO 0%, maximal phenethylamine 100%; 82% of 2,400 active; activation, % at 3 µM; AID 651783; shares compounds with TAAR1 agonist;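 active = activation above a cutoff set at the run's mean compound activation plus 3 SD, cut at about 39% in these data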
Ga16 nonsel ag: counter-screen for TAAR1 agonists: nonselective agonists in parental cells | shares compounds with TAAR1 agonist | CHO-Ga16 parental, Fluo-8 calcium fluorescence; normalized to maximal ATP response, DMSO zero | activation, % at 3 µM | 50% of 2,400 active | AID 651787;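 active = activation above the run cutoff, the mean activation over all tested wells plus 3 SD, cut at about 12% in these data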;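 also: 0% = DMSO wells and 100% = maximal ATP response on the peak over basal ratio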
TAAR1 desens: human TAAR1 agonist that also desensitizes the receptor; 46% of 2,400 active; CHO RD-HGA16 hTAAR1, Fluo-8 calcium, beta-PEA response inhibition; shares compounds with TAAR1 agonist; inhibition, % at 3 µM;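 active = inhibition above the run cutoff, the mean inhibition of all test compounds plus 3 SD, cut at about 49% in these data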;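 also: beta-PEA stimulus applied at its EC80; loss of beta-PEA calcium signal after compound pretreatment read as receptor desensitization; 0% = DMSO with beta-PEA at EC80 and 100% = DMSO alone without agonist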
Ga16 antag count: nonselective Ga16 antagonist in TAAR1 agonist counter-screen. 39% of 2,400 active. inhibition, % at 3 µM. CHO-Ga16 ATP-induced calcium, Fluo-8 fluorescence. shares compounds with TAAR1 agonist;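 active = inhibition above the plate's mean compound inhibition plus 3 SD, computed per plate, cut at about 22% in these data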;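 also: 0% = EC80 ATP with DMSO and 100% = DMSO wells without ATP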
An asterisk follows results filed as active; . = not tested or not shown.

SMILES | OXTR potentiate | V1aR counter | TAAR1 antag | TAAR1 agonist | OXTR ag | TAAR1 ag confirm | Ga16 nonsel ag | TAAR1 desens | Ga16 antag count
CCC(=O)N(C)C[C@@H]1Oc2ncc(Br)cc2C(=O)N([C@H](C)CO)C[C@H]1C | . | . | -18 | 3 | . | . | . | . | .
CC(=O)c1ccc(NC(=S)NC(NC(=O)c2ccco2)C(Cl)(Cl)Cl)cc1 (configuration not stated) | -24 | 38* | 43 | 96* | 61* | 106* | 29* | 80* | 21
CCOC(=O)c1c(NC(=O)CN2C(=O)NC(C)(c3ccc(OC(F)F)cc3)C2=O)sc(C)c1C (configuration not stated) | -11 | 20* | 53* | 87* | 27* | 98* | 42* | 86* | 51*
CC(=O)Nc1ccc2c(COC(=O)CC3Sc4ccccc4NC3=O)cc(=O)oc2c1 (configuration not stated) | -6 | 0 | 21 | 6 | 0 | . | . | . | .
O=C(c1cc(-c2ccc(O)cc2)on1)N1CCc2ccccc2C1 | -9 | 7 | 33 | 72* | 7 | 91* | 17* | 67* | 11
COc1ccccc1N(C)S(=O)(=O)c1ccc(C(=O)Nc2ccc3nc(C)sc3c2)cc1 | -11 | 4 | 43 | 7 | 3 | . | . | . | .
O=S1(=O)CC(N2CCCC2)CN1Cc1cn(Cc2ccc(C(F)(F)F)cc2)nn1 (configuration not stated) | . | . | -13 | 2 | . | . | . | . | .
CCCCC[C@H](C)N1C[C@@H](COCc2ccccc2)Oc2cc(N3CC[C@H](O)C3)ccc2S1(=O)=O | . | . | -17 | 0 | . | . | . | . | .
CCOC(=O)Cn1c(=N)n(CCOc2ccc3ccccc3c2)c2ccccc21 | -9 | 6 | 11 | 58* | 13 | 57* | 26* | 51* | 41*
CC(=O)Nc1ccc(NC(=O)Nc2ccc3c(c2)N(C)C(=O)CS3)cc1 | -1 | 1 | 11 | 2 | 0 | . | . | . | .
O=C(CCCCCBr)N1CCC(CC2CC(c3cccc(Br)c3)=NO2)(C(=O)NCC2CCCCC2)CC1 (configuration not stated) | -13 | 0 | -2 | 10 | -1 | . | . | . | .
Nc1cnnc(N/N=C\c2ccccc2)c1Cl | 2 | 0 | -17 | 46* | 0 | 69* | 0 | 22 | 5
C=CCNc1ncnc2c1[nH]c1ccccc12 | -9 | 5 | -5 | 3 | 6 | . | . | . | .
COc1ccccc1Cc1c(-c2ccc(C)cc2)nc2ccc(C)cn12 | . | . | -23 | 1 | . | . | . | . | .
CCCCNC(=O)C1c2ccccc2OCC(=O)N1CCOC (configuration not stated) | . | . | 1 | 0 | . | . | . | . | .
CCOc1ccc(-c2c(C(=O)N/N=C/c3cccs3)nnn2-c2nonc2N)cc1 | 0 | 14 | 21 | 96* | 12 | 127* | 80* | 60* | 32*
O=C(Nc1ccccc1)Nc1nncs1 | -8 | 0 | . | . | 1 | . | 3 | . | 7
C=CCN1C[C@H](COC(=O)c2ccc(C)c(C)c2)Oc2cccc(F)c2S1(=O)=O | . | . | 28 | 1 | . | . | . | . | .
Cc1ccc(-c2c(C(=O)N/N=C/c3ccsc3)nnn2-c2nonc2N)cc1 | -20 | 36* | 50* | 133* | 39* | 125* | 90* | 72* | 34*
Cc1ccc(S(=O)(=O)n2nc(OC(=O)c3cccs3)cc2N)cc1 | -12 | 2 | -2 | 92* | -1 | 65* | 33* | 20 | 14
CN(C(=O)c1cccc(NC(=O)Cc2ccc([N+](=O)[O-])cc2)c1)C1CCCC1 | -7 | 6 | 10 | 8 | 6 | . | . | . | .
CCOc1ccc2noc3c2c1C(=O)c1ccccc1-3 | -14 | 75* | 43 | 69* | 59* | 26 | 36* | 28 | 40*
Brc1ccc(C2=CC(c3cccs3)n3ncnc3N2)cc1 (configuration not stated) | -27 | 75* | 110* | 164* | 75* | 36 | 51* | 62* | 57*
Cc1ccc(OCC(=O)Nc2ccc(NC(=O)c3ccccc3)c(C)c2)cc1 | . | . | 44 | 44* | . | 52* | 21* | 63* | 19
CN1CCN(C(c2ccc(Cl)cc2)c2cc(Cl)c3cccnc3c2O)CC1 (configuration not stated) | -12 | 2 | -1 | 69* | 1 | 118* | 67* | 49* | 20
SMILES | OXTR potentiate | V1aR counter | TAAR1 antag | TAAR1 agonist | OXTR ag | TAAR1 ag confirm | Ga16 nonsel ag | TAAR1 desens | Ga16 antag count
CC(C)C[C@H]1COc2cccc(N3CCCCC3)c2S(=O)(=O)N1 | . | . | -32 | -2 | . | . | . | . | .
CC(OC(=O)CCN1C(=O)C2CC=CCC2C1=O)C(=O)Nc1cccc(C#N)c1 (configuration not stated) | -4 | 3 | -8 | 2 | 2 | . | . | . | .
COc1cc2c(-c3ccc(O)cc3)nc3c(c(C)nn3-c3ccccc3)c2cc1OC | -5 | 7 | 50* | 40* | 3 | 22 | 14* | 49* | 38*
CC(C)(C)NS(=O)(=O)c1ccc(CCC(=O)Nc2cc(Cl)ccc2Oc2ccccc2)cc1 | -19 | 3 | 28 | 4 | 1 | . | . | . | .
CCNC(=O)N(C)[C@H]1C[C@H]2c3[nH]c4ccccc4c3CCN2C[C@H]1[C@H](C)O | . | . | -4 | 1 | . | . | . | . | .
CCc1nc2ccc(C(=O)NCc3ccc(OC)cc3)cn2c1N(C)Cc1ccc(OC)cc1 | . | . | 30 | 1 | . | . | . | . | .
CC(C)(C)c1ccc(C(=O)NC(=S)NNC(=O)COc2ccccc2)cc1 | -6 | 1 | 67* | 124* | 12 | 124* | 101* | 100* | 81*
Cc1ccc2nc(-c3ccc(Cl)cc3)c(Cc3ccsc3)n2c1 | . | . | -6 | -1 | . | . | . | . | .
Cc1c(Cl)cccc1NC(=O)COC(=O)c1c2c(nc3ccccc13)CCN(Cc1ccccc1)C2 | -10 | 2 | 47 | 15 | 0 | . | . | . | .
CN(CCc1ccccc1)c1cc2c(c3c1ccn3C)C1CCC2C1 (configuration not stated) | . | . | 39 | 82* | . | 52* | 1 | -6 | 4
O=C(Nc1ccccc1N1CCN(C(=O)c2ccc(Cl)cc2)CC1)c1ccc(Br)cc1 | -3 | 0 | 18 | 6 | 1 | . | . | . | .
Cc1ccccc1-c1ccc2c(c1)[C@@H]1C[C@H](N(C)C(=O)Nc3ccccc3)[C@H]([C@H](C)O)CN1CC2 | . | . | -19 | 0 | . | . | . | . | .
NC(Cc1ccc(Cl)cc1)c1csc(NC(=O)NCCc2ccccc2)n1 (configuration not stated) | . | . | 68* | 75* | . | 60* | 30* | 63* | 51*
COc1cccc(C(=O)CC(=O)C(=O)Nc2cccc([N+](=O)[O-])c2C)c1 | -21 | 1 | 12 | 60* | 0 | 120* | 75* | 77* | 41*

Screening data (PubChem BioAssay)
